Screens from PubChem.
The entries come from a sample that favours hits as a whole.
H69AR inhibit – proliferation blockers of H69AR lung cancer cells, primary screen, cell-based, human, 86K library | H69AR lung tumor viability, ATP luminescence, 72 h; stronger effect = lower value | viability, % at 10 µM | actives 6% (n = 85,000) | AID 598, 2007;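 active = viability at or below 40%; inactive = viability above 40%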;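 also: multidrug resistant small cell line overexpressing MRP-1 efflux transporter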
HCT116 bCat-KO – primary screen for growth suppressors in beta-catenin knockout HCT116 cells (colon tumor, human); HCT116 beta-catenin knockout viability, CellTiter-Glo, 60 h; stronger effect = lower value; viability, % at 10 µM; actives 1.5% (n = 140,000); AID 818, 2007;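 active = viability at or under a set limit, the compound median less 4 SD, cut at about 6% in these data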
PTEN del growth – growth suppression of PTEN-null HCT116, primary screen, cell-based, CellTiter-Glo; HCT116 PTEN-null viability, 60 h; stronger effect = lower value; actives 1.2% (n = 140,000); viability, % at 10 µM;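 active = viability at or below a set limit, 4 SD under the median of all tested compounds, cut at about 3.7% in these data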;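 also: PTEN knockout HCT116 line with beta catenin targeted HCT116 as companion control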
Fibroblast inh – antiproliferative effect on LL 47 fibroblasts – human, LL 47 cells, CellTiter-Glo luminescence, primary screen; viability, % at 10 µM; actives 1.1% (n = 85,000); LL 47 human lung fibroblast viability, ATP luminescence; stronger effect = lower value;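 active = viability at or below 50% in the single dose screen; inactive = viability above 50%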;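 also: compound exposure lasted 72 h before the ATP readout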
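material = human LL 47 lung fibroblast cells | dosing = compounds added from tenfold dosing solution, 0.1% DMSO final | timing = overnight cell rest, 72 h compound treatment at 37 °C | measured by = CellTiter-Glo luminescence measuring cellular ATP | evaluation = % viability versus median cells-only luminescence | control set = cell-only wells, no compound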
HUVEC inhibit – inhibitors of HUVEC proliferation, primary screen, cell-based, 384-well. CellTiter-Glo luminescence, 72 h; stronger effect = lower value. viability, % at 10 µM (by protocol). actives 1.1% (n = 86,000). AID 648, 2007;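 active = viability at or below 30%; inactive = viability above 30%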
Each line names hits and unclear results; the compound was inactive in the other large screens.

C=CCn1c(SCC(=O)NCc2ccc3c(c2)OCO3)nc2scc(-c3ccccc3)c2c1=O	none
COc1ccc(C/C(C)=N/NC(=O)c2cccnc2)cc1	none (no result: H69AR inhibit, Fibroblast inh, HUVEC inhibit)
Cn1c(CCNC(=O)c2cccs2)nnc1SCC(=O)Nc1nc(-c2ccccc2)cs1	none
COc1ccc(CCN2C(=O)CS/C2=N/NC(=O)c2ccccc2F)cc1OC	none (no result: H69AR inhibit, Fibroblast inh, HUVEC inhibit)
Cc1ccc(-n2c(=O)c3sccc3n(Cc3cc(=O)n4cc(Cl)ccc4n3)c2=O)cc1F	none (no result: H69AR inhibit, Fibroblast inh, HUVEC inhibit)
CC1(C)Cc2c(C#N)c(NCc3ccco3)nc(-c3ccco3)c2CO1	H69AR inhibit 20
CCCCc1cc(=O)oc2cc(C)cc(O)c12	H69AR inhibit 10, HCT116 bCat-KO 5.1
CCOc1cccc(C(=O)Nc2nccs2)c1	none
CN1CCN(Cc2cc(COCc3ccccc3)c3cccnc3c2O)CC1	H69AR inhibit 1.8, HCT116 bCat-KO 1.1, PTEN del growth 0.8, Fibroblast inh 2.8
O=C(c1ccc2c(c1)N(Cc1ccccc1)C(=O)c1ccccc1S2)N1CCCC1	H69AR inhibit 29
COc1cc(-c2nnc(SCC3(c4ccccc4)OCCO3)o2)cc(OC)c1OC	none (no result: H69AR inhibit, Fibroblast inh, HUVEC inhibit)
O=C(Nc1nnc(C23CC4CC(CC(C4)C2)C3)s1)c1ccc(N2C(=O)CCC2=O)cc1	none
CCOc1ccccc1-n1c(SCC(=O)Nc2ccc(CC)cc2)nc2n[nH]c(C)c2c1=N	HCT116 bCat-KO 5.0, PTEN del growth 3.7 (no result: H69AR inhibit, Fibroblast inh, HUVEC inhibit)
Cc1cccc(N/C=C/C(=O)c2cccs2)c1C	none (no result: H69AR inhibit, Fibroblast inh, HUVEC inhibit)
Cn1c(=O)n(Cc2ccc(F)cc2)c(=O)c2c1nc1n2CCCN1Cc1ccccc1	H69AR inhibit 38
Cc1cc(-n2c(SCCC#N)nnc2-c2cccnc2)ccc1Cl	none
C=CCOc1c(Br)cc(/C=N/O)cc1OCC	none (no result: H69AR inhibit, Fibroblast inh, HUVEC inhibit)
CCOC(=O)N1CCC(NC(=O)c2cc3c(C)nc4ccccc4c3o2)CC1	none
COc1ccc2sc3c(=O)[nH]c4ccccc4c3c2c1	none (no result: H69AR inhibit, Fibroblast inh, HUVEC inhibit)
Fc1cccc2sc(Nc3nnc(-c4ccccc4)o3)nc12	HUVEC inhibit 6.8
O=C(Nc1ccc(N2CCOCC2)cc1)Nc1ccc2nc(-c3ccco3)c(-c3ccco3)nc2c1	H69AR inhibit 9.5, HUVEC inhibit 22
N#CCCCN1C(=O)C(O)(CC(=O)c2ccc3c(c2)OCCO3)c2ccccc21 (stereo not drawn)	none
CN1CCN(c2nc(Nc3cccc(C(F)(F)F)c3)nc(N3CCOCC3)n2)CC1	HUVEC inhibit 9.8 (no result: Fibroblast inh)
Cc1ccc(OCCN2CCN(CC(O)Cn3c4ccccc4c4ccccc43)CC2)cc1 (stereo not drawn)	HCT116 bCat-KO 1.2, PTEN del growth 1.4 (no result: H69AR inhibit, Fibroblast inh, HUVEC inhibit)
CCOC(=O)C1CCN(CC(=O)Nc2c(C(=O)OC)[nH]c3ccccc23)CC1	H69AR inhibit 1.9
COc1ccc(-c2nc(Cn3c(SCc4ccc(C)cc4)nc4ccncc43)c(C)o2)cc1OC	H69AR inhibit 19
CCN(CC)S(=O)(=O)c1cccc(C(=O)Nc2nc3cc4c(cc3s2)OCCO4)c1	H69AR inhibit 22
Clc1ccc2[nH]c3c(c2c1)CCc1cn[nH]c1-3	H69AR inhibit 21.8
COc1ccccc1C(=O)Nc1cc2cc(Br)ccc2oc1=O	none
CCOC(=O)C1CCN(CC(=O)Nc2cc(C)nn2-c2nc3ccccc3s2)CC1	H69AR inhibit 28
CCc1cc(-c2n[nH]c(C)c2-c2nc3ccccc3n2C)c(O)c(CN2CCN(C)CC2)c1O	H69AR inhibit 16.1 (no result: Fibroblast inh)
CN1CCN(CC(=O)N2CCn3c4c(c5cc(C6CCCCC6)ccc53)CCCC42)CC1 (stereo not drawn)	H69AR inhibit 1.1, HCT116 bCat-KO 1.3, PTEN del growth 1.6, Fibroblast inh 1.9, HUVEC inhibit 2.7
COc1ccc(C2=Nn3c(nnc3-c3ccco3)SC2)cc1OC	none
COC(=O)CCC(=O)Nc1sc(C)c(C)c1C(N)=O	H69AR inhibit 19
Cc1ccc(N(C(=O)Cn2nnc3ccccc32)C(C(=O)NCc2ccccc2)c2ccccn2)cc1 (stereo not drawn)	none (no result: H69AR inhibit, Fibroblast inh, HUVEC inhibit)
Cc1cc(Cl)ccc1OCCCC(=O)NCCN1C(=O)S/C(=C\c2cccnc2)C1=O	none (no result: H69AR inhibit, Fibroblast inh, HUVEC inhibit)
O=C(Nc1ccc2oc(-c3ccccc3Cl)nc2c1)c1cncc(Br)c1	H69AR inhibit 18, HUVEC inhibit 17
CCOc1cc(-c2c(C#N)c(N)nc3c2CCc2ccccc2-3)ccc1O	none (no result: H69AR inhibit, Fibroblast inh, HUVEC inhibit)
COC(=O)C1=C(C)N(CCCC(=O)O)C(=O)NC1c1cccs1 (stereo not drawn)	HCT116 bCat-KO 0.4, PTEN del growth 0.5 (no result: H69AR inhibit, Fibroblast inh, HUVEC inhibit)
O=C(CSc1nc(-c2ccc(F)cc2)cc(C(F)(F)F)n1)NCc1ccco1	none
CCOC(=O)COc1ccc(Br)cc1/C=C\c1[nH]c(=O)[nH]c(=O)c1[N+](=O)[O-]	none (no result: H69AR inhibit, Fibroblast inh, HUVEC inhibit)
Cc1ccc(-c2nn(CC(=O)NCCN3CCOCC3)c(=O)c3ccccc23)cc1	none
O=C(CSC1=NCCS1)Nc1nc2c(s1)CCCC2	H69AR inhibit 17.1
CCOC(=O)c1nnc(-c2ccc(C)cc2)nc1Sc1cccc(Cl)c1	H69AR inhibit 33
Cc1cnnn1-c1ccc(C(=O)CCl)cc1	H69AR inhibit 0.0
O=C(C1CCCN(CCCc2ccccc2)C1)N1CCCCCC1 (stereo not drawn)	none (no result: H69AR inhibit, Fibroblast inh, HUVEC inhibit)
O=C1NC2(CCCCC2)C(=O)N1Cc1ccc([N+](=O)[O-])cc1	none (no result: H69AR inhibit, Fibroblast inh, HUVEC inhibit)
CCOc1ccc(N2CC(C(=O)Nc3ccccc3F)CC2=O)cc1 (stereo not drawn)	none
COc1ccc(C(=O)c2ccc(N(C)C)cc2)c(OC)c1	none (no result: H69AR inhibit, Fibroblast inh, HUVEC inhibit)
COc1ccc(Cl)cc1NC(=S)NCCSc1ccc(C)cc1	none (no result: H69AR inhibit, Fibroblast inh, HUVEC inhibit)
NS(=O)(=O)c1cnccc1Nc1ccc(Cl)c(Cl)c1	none (no result: H69AR inhibit, Fibroblast inh, HUVEC inhibit)
CC1(C)N=C(SCC(=O)Nc2ccc(Cl)cc2)C(c2ccc(Cl)cc2)=N1	H69AR inhibit 8.4
Cc1c(NC(=O)COC(=O)C(c2ccc(Cl)cc2)C(C)C)c(=O)n(-c2ccccc2)n1C (stereo not drawn)	none (no result: H69AR inhibit, Fibroblast inh, HUVEC inhibit)
O=S1(=O)c2ccccc2N=NN1Cc1ccc(Cl)cc1	H69AR inhibit 1.1, Fibroblast inh 6.2, HUVEC inhibit 21
COc1ccc(-c2nnc(Nc3nc4c(OC)cccc4s3)o2)cc1	HUVEC inhibit 2.9
Cc1ccc(Cl)cc1NC1=C/C(=N\S(=O)(=O)c2cccs2)c2ccccc2C1=O	HCT116 bCat-KO 1.6, PTEN del growth 1.1 (no result: H69AR inhibit, Fibroblast inh, HUVEC inhibit)
CCn1c2ccccc2c2cc(NC(C)=O)ccc21	none
Cc1nc(NC(=O)CSc2nc3cccnc3n2Cc2ccccc2)sc1C	H69AR inhibit 17.8
CCNC(=O)C(=O)NCC1OCCCN1S(=O)(=O)c1cccs1 (stereo not drawn)	none (no result: H69AR inhibit, Fibroblast inh, HUVEC inhibit)
Cn1c(=O)c2c(nc(N3CCN(Cc4ccccc4)CC3)n2CCCc2ccccc2)n(C)c1=O	none
CCCC1CCC(=C(C#N)C(N)=O)CC1 (stereo not drawn)	none (no result: H69AR inhibit, Fibroblast inh, HUVEC inhibit)
